Many of the other results were omitted from the sample, so hits are more common in it than they were.
DAT uptake mod – changed human dopamine transporter uptake under cocaine IC80; Q01959; LLC-PK1 hDAT cells, [14C]-dopamine uptake with cocaine IC80; actives deviate in either direction; B-score at 10 µM; 110,000 tested, 1.3% active; AID 449768;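 active = Z score or B-score, a plate-position-corrected score, falls beyond the plate's 99.7% confidence bounds, in either direction; inactive = both scores lie inside the 99.7% bounds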
D1 mod – allosterically modulates the human D1 dopamine receptor | P21728 | HEK293 D1, CRE-luciferase, dopamine EC30 potentiation; actives deviate in either direction | B-score at 10 µM | 58,000 tested, 5.9% active;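 active = luminescence count or its row- and column-corrected plate score outside the 99.7% band of the plate's sample wells, on either side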
Target sequence (P21728 whole entry, looked up): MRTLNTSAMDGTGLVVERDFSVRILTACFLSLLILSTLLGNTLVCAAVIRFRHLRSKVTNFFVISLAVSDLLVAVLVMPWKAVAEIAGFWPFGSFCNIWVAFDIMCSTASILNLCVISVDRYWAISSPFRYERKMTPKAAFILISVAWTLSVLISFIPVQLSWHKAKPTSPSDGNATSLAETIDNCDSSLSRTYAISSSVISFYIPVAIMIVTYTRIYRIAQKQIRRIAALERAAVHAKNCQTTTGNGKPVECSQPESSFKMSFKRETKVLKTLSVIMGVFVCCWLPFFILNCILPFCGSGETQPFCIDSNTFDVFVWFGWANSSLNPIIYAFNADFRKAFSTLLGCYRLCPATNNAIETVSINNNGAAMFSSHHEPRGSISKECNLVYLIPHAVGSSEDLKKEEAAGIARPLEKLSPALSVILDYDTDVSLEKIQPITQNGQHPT
WNV protease inh – inhibitors of West Nile virus NS2B-NS3 protease; WNV NS2B-NS3 protease, fluorogenic substrate Ex360/Em465; hits give low values; z-score (concentration not given with the values); 65,000 tested, 0.18% active; in the data active = z-score below about -3
AP complement – orthogonal test for alternative complement pathway inhibitors; Human serum alternative complement pathway, LPS-coated ELISA, C3 deposition; tested in compound mixtures; inhibition, % at 5 µM; 62,000 tested, 0.08% active; AID 1235;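 active = inhibition above 30% in each of the two pooled mixtures holding the compound, so the lower value exceeds 30%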
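Assay system: Human serum alternative complement pathway, C3 deposition on LPS-coated wells | Incubation: 1 h serum-compound exposure at 37 °C | Doses: 5 µM per compound in ten-compound mixtures | Read-out: Percent inhibition | Technique: ELISA with HRP anti-human C3 antibody, TMB substrate, absorbance 450 nm | Replication: Two pool placements per compound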
Hits are given with their value; - = inactive; . = no result given.

SMILES	DAT uptake mod	D1 mod	WNV protease inh	AP complement
COc1ccc(N2C(=O)CSC2c2ccncc2)cc1 (stereo unspecified)	-7.4	-	-	-
C=CCNc1nc(N2CCCC2)nc2ccccc12	.	-4.5	-	-
CCOC(=O)CNC(=O)C(Cc1ccccc1)NS(=O)(=O)c1cccs1 (stereo unspecified)	-	.	-3.4	-
CCCCOc1cccc(C(=O)Nc2ccc(N3CCN(CC)CC3)cc2)c1	-	-3.6	-	-
CCc1[nH]c(=O)c(C#N)c2c1CCCC2	.	.	-	.
Cc1ccc(CNC(=O)Nc2cccs2)cc1	-	.	-	-
Cc1cccc(NC(=O)c2cc(NC(=O)C3CCCCC3C(=O)O)ccc2N2CCCCC2)c1 (stereo unspecified)	4	-	-	-
COc1ccc(-c2cc(-c3ccccc3)n3ncnc3n2)cc1	-	-	-	.
CCOC(=O)C(CCC#N)(CCC#N)C(=O)OCC	-	-	-	-
Cn1c(-c2ccc(F)cc2)cnc1NCc1ccccc1	-	-3.4	-	-
COC(C/C=C\C(=O)[C@@H](C)OCc1ccccc1)OC	-	.	.	.
COc1cccc(C(=O)Nc2ccc(NC(=O)C(C)(C)C)cn2)c1	-	-6.3	-	-
O=S(=O)(/N=C(/c1ccc(Cl)cc1)N1CCOCC1)c1ccc(Cl)cc1	2	.	.	.
Cc1nc(N2CCC(C)CC2)c2nnn(Cc3ccccc3)c2n1	3.1	.	.	.
c1ccc(/N=C2\N=C(Nc3ccccn3)c3ccccc32)nc1	.	14	-	-
O=c1c2ccccc2oc2ccc(-c3ccc4[nH]ccc4c3)cc12	-	.	.	.
O=C(NCC1(c2ccccc2)CCCC1)c1cccc(Br)c1	-	.	.	.
COc1ccc2c(c1)c(CCNNC(=O)C(C)(C)C)c(C)n2C(=O)c1ccc(Cl)cc1	-	.	.	.
CCC(Sc1ncnc2sc(C)c(C)c12)C(=O)OC (stereo unspecified)	-	.	.	.
COCc1nnc(NC(=O)CSc2ccc(C)cc2)s1	-	-	-	-
O=C(CSc1nc(-c2ccccc2)cs1)NC(=O)NCc1ccco1	-	-	-	-
COc1ccc(CCN2C(=O)c3ccncc3C2=O)cc1OC	-	.	.	.
CCCCn1c(SCC(=O)N2c3ccccc3Sc3ccccc32)nc2c1c(=O)n(C)c(=O)n2C	3.2	.	.	.
CC(=O)c1ccc(NC2OC(C)C(O)C(O)C2O)cc1 (stereo unspecified)	-2.8	-	-	-
COC(=O)C(/C=N/OCc1ccc([N+](=O)[O-])cc1)NC(=O)c1cccc(Cl)c1 (stereo unspecified)	-	.	.	.
SMILES	DAT uptake mod	D1 mod	WNV protease inh	AP complement
Nc1cccc(-c2nc3ccccc3[nH]2)c1	-	-	-	.
O=C(O)CCCC(=O)Nc1ccc(Br)cc1	-	.	.	.
CCC(=O)Nc1cc2c(cc1C(C)=O)OCCO2	-	-	.	-
Cc1nn(-c2ccccc2)c(C)c1C(=O)OCC(=O)NC12CC3CC(CC(C3)C1)C2	3.1	.	.	.
CCn1c2ccccc2c2nnc(SCC(=O)N3CC(C)OC(C)C3)nc21 (stereo unspecified)	-8.8	-	-	-
CCCCn1c(/N=C/c2cc(OC)ccc2O)nc2ccccc21	2.7	-	-	-
CSc1nc(Cl)cc(N(CCO)CCO)n1	-	.	.	.
Cc1ccc(-n2c(SCC(N)=O)nnc2-c2ccccn2)cc1C	-	-	-	-
Cc1ccc2nc(N3CCN(C=O)CC3)nc(-c3ccccc3)c2c1	2.8	.	.	.
CCCc1nc2ccccc2c(C(=O)OCC(=O)NCc2ccco2)c1CC	-	.	.	.
Cc1ccc(-c2nnc3c4ccccc4c(C)nn23)cc1S(=O)(=O)N1CCN(C)CC1	.	9.9	-	-
Cc1cc(-c2ccco2)n(CC(=O)NCc2ccccc2)n1	-	.	.	.
CCOC(=O)c1sc(NC(=O)c2sccc2C)cc1C	-	.	.	.
O=C(On1c(-c2ccccc2)nc2ccccc2c1=O)c1ccco1	-	-3.4	-	-
CC1(C)Cc2c(C#N)c(OCC(=O)c3ccc(Cl)cc3)nc(-c3ccco3)c2CO1	-2.4	-	-	-
Nc1nc(Nc2ccccc2)nc2ccccc12	-	-5.6	-	-
COc1ccc(-c2nc(-c3ccc(Br)o3)no2)cc1OC	-	-	-	-
COc1ccccc1C(=O)Nc1ccc(S(=O)(=O)Nc2cc(C)on2)cc1	-	-	-	-
CCCOC1(NC(=O)c2ccccc2)C(C)=CC(=O)C=C1C	-	-3.2	-	-
COCCN1CCN(c2c(C)c(C)nc3cc(-c4cccc(OC)c4)nn23)CC1	.	-	-	-

Source: PubChem
